Measurements from BindingDB's records for doi:10.1016/j.bmc.2010.02.001 (University of Alberta, 2010).

Molecular target: LL-diaminopimelate aminotransferase, chloroplastic (Arabidopsis thaliana, UniProt Q93ZN9)
Test: Inhibition of Arabidopsis thaliana LL-DAP-AT expressed in Escherichia coli by aminobenzaldehyde-based assay
Summary of the method: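 Recombinant C-terminal His6-tagged enzyme in 1 mL cells at 0.0043 mg/mL final. Final substrates: 8.5 mM 2-oxoglutarate, 7 mM 2-aminobenzaldehyde, 2.0 mM LL-DAP (racemic DAP), in 100 mM HEPES-KOH pH 7.6. Inhibitor in DMSO at 200, 100, 50, 25, 10 and 5 µM final. A440 read every 2 min for 200 min. Initial slopes compared with the DMSO control gave percentage inhibition, from which IC50 was calculated.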

LL-diaminopimelate aminotransferase, chloroplastic, sequence (Q93ZN9 whole entry): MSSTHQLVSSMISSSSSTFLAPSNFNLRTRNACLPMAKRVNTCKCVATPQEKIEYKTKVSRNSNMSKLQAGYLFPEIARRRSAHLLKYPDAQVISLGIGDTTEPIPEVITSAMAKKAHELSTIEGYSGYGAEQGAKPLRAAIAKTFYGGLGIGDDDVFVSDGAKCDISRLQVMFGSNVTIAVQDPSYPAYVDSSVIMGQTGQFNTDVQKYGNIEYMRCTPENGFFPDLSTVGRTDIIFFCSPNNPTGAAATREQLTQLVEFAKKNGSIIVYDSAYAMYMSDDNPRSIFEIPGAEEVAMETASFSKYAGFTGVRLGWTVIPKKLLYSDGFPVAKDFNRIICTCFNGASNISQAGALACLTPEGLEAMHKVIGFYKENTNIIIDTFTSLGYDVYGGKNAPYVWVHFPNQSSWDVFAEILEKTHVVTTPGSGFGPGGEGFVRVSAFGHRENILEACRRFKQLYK

How did the IC50 turn out when `NC(N=NCc1ccc(-c2cccc([N+](=O)[O-])c2)o1)=N[N+](=O)[O-]` [N'-nitro-2-((5-(3-nitrophenyl)furan-2-yl)methylene)hydrazinecarboximidamide] was run?
The IC50 was greater than 200 µM.
